An excerpt weighted towards active compounds, which were near 1.9% of everything screened.
NS3 helicase inh – inhibitors of Hepatitis C virus NS3 helicase; NS3 helicase DNA unwinding, Cy5 molecular beacon fluorescence; 0.56% of 290,000 active; inhibition, % at 10.9 µM; AID 1800;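 active = inhibition above the mean of all tested compounds plus 3 SD, set per campaign, cut at about 35% in these data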;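 note: 0% = DMSO wells and 100% = thioflavine S control wells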
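Assay system – hepatitis C virus NS3 helicase domain fragment enzyme · Buffer or medium – MOPS pH 6.5, MgCl2, DTT, Tween20, BSA · Reagent – Cy5/quencher beacon DNA duplex and ATP to start · Compound – single 10.9 µM dose · Timing – 1 h at 25 °C · Technique – Cy5 beacon fluorescence read at start and 1 h · Measure – % inhibition of unwinding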
IMP-1 inh – inhibitors of Pseudomonas aeruginosa IMP-1 metallo-beta-lactamase | purified IMP-1, nitrocefin hydrolysis, epi-absorbance fluorescence | inhibition, % at 5.6 µM | 0.45% of 290,000 active;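 active = inhibition above the mean plus 3 SD of all compounds in the same screening run, cut at about 4.5% in these data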;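 note: 0% = IMP-1 with DMSO and 100% = DMSO wells lacking enzyme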
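System: Purified recombinant IMP-1 metallo-beta-lactamase enzyme | Measured by: Fluorescence quenching readout, ex 480/em 530 nm | Replication: Singlicate | Incubation: 15 min preincubation plus 25 min reaction at 25 °C | Evaluation: Percent inhibition from optical density relative to buffer-blank wells | Benchmarks: DMSO with and without IMP-1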
DNA FID counter – fluorescent intercalator displacement, NS3 helicase counter-screen. DNA fluorescent intercalator displacement, fluorescence. inhibition, % at 7.9 µM. 0.17% of 290,000 active. AID 1845; in the data active = inhibition above about 37%;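 note: 0% = vehicle and 100% = reference compound; higher means more ethidium bromide displaced from hairpin DNA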
VIM-2 inh – blocks Pseudomonas aeruginosa VIM-2 metallo-beta-lactamase | AID 1527 | 0.89% of 290,000 active | purified VIM-2, nitrocefin hydrolysis, epi-absorbance fluorescence | inhibition, % at 5.6 µM;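 active = inhibition above the mean of all tested compounds plus 3 SD, cutoff set per screening run, cut at about 7.5% in these data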;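 note: red hydrolysis product quenches plate fluorescence so inhibitors raise well fluorescence; 0% = enzyme with DMSO and 100% = DMSO without enzyme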
VIM-2 confirm – VIM-2 inhibition, confirmation assay; inhibition, % at 5.6 µM; purified VIM-2 enzyme, nitrocefin absorbance; 73% of 200 active; shares compounds with IMP-1 inh; in the data active = inhibition above about 8%;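 note: 0% = enzyme with vehicle and 100% = no enzyme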
TEM-1 counter – blocks E. coli TEM-1 beta-lactamase, VIM-2 IMP-1 counter-screen; shares compounds with IMP-1 inh; nitrocefin absorbance inhibition; inhibition, % at 5.6 µM; 50% of 200 active; in the data active = inhibition above about 0.66%
Target sequence (P62593 whole entry, looked up): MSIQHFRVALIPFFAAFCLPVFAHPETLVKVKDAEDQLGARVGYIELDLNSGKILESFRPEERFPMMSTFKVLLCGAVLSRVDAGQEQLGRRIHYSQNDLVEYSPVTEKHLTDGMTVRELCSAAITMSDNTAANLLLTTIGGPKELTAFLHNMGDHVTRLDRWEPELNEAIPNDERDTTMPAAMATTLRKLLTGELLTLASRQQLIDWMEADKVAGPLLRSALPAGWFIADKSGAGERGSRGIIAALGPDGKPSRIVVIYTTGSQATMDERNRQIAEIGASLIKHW
IMP-1 confirm – confirmation of P. aeruginosa IMP-1 metallo-beta-lactamase inhibitors; inhibition, % at 5.6 µM; purified IMP-1 enzyme, absorbance substrate hydrolysis; shares compounds with IMP-1 inh; 60% of 200 active; AID 2189; in the data active = inhibition above about 4.9%;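 note: 0% = enzyme with vehicle and 100% = vehicle without enzyme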
* marks the source's active call; other numbers are inactive results; . = no result shown.

SMILES | NS3 helicase inh | IMP-1 inh | DNA FID counter | VIM-2 inh | VIM-2 confirm | TEM-1 counter | IMP-1 confirm
CCN(CC)C(=O)C1c2ccccc2Oc2ccccc21 | 7 | 17* | -46 | 18* | 2 | 1.6* | 1
COc1ccc(NC(=O)CSc2c3c(nc4ccccc24)CCC3)c(OC)c1 | -2 | -3 | -28 | -4 | . | . | .
Cc1sc2c(=O)n3c(nc2c1C(=O)NC1CCCCC1)CCCCC3 | -6 | -1 | -2 | -1 | . | . | .
CCN1/C(=C/C=C/c2oc3ccc4ccccc4c3[n+]2CC)Oc2ccc3ccccc3c21 | -44 | 33* | -49 | 13* | 9.9* | 18* | 14*
CCn1cc(/C=C/c2cc[n+](C)cc2)c2ccccc21 | 7 | 13* | 14 | 16* | 14* | 8.0* | 8.3*
Cn1c(=O)c(NCCc2ccccc2)c2c3c(cccc31)C(=O)c1ccccc1-2 | 6 | 36* | -64 | 37* | 28* | 64* | 24*
CC(C)c1ccc(N(CC(=O)NCc2ccc(F)cc2)C(=O)c2csnn2)cc1 | -5 | -3 | -27 | -4 | . | . | .
CCCCc1cc(=O)oc2cc(C)c(CN3CCCC3)c(O)c12 | 33 | 14* | -14 | 8.3* | 2 | -3 | 5.6*
CC1CCCCN1C(=O)COC(=O)C1CCN(S(=O)(=O)c2c(Cl)cccc2Cl)CC1 (configuration not stated) | -1 | -1 | -42 | -1 | . | . | .
CC(C)(C)c1ccc(OCCNC(=S)NC(=O)c2cccnc2)cc1 | -6 | -3 | -16 | -3 | . | . | .
CCN(CC)c1ccc(/C=C2\C(=N)N3N=C(CC(=O)N4CCOCC4)SC3=NC2=O)cc1 | 15 | 6.4* | -32 | 11* | 9.3* | -1 | 3
Cc1ccc(S(=O)(=O)N2CCC(=O)N(C(COCc3ccc(C(F)(F)F)cc3)Cc3ccccc3)CC2)cc1 (configuration not stated) | 8 | 0 | -6 | 1 | . | . | .
O/C=c1\ccc2cccc3nc(C(F)(F)F)nc1c23 | 27 | 6.8* | 5 | 21* | 33* | 5.0* | 11*
Cc1cc(C)cc(C(=O)NN2CCN(C)CC2)c1 | 4 | -4 | 8 | -1 | . | . | .
Cc1ccc(Cn2c(C(C)Nc3nc(-c4ccc(C)cc4)cs3)nc3cc(Cl)c(Cl)cc32)cc1 (configuration not stated) | 7 | 29* | -11 | 12* | 11* | -6 | 25*
CCN(CC)c1ccc2cc(C=O)c(=O)oc2c1 | -1 | 15* | -2 | 15* | 16* | 15* | 12*
CCOc1ccc(NC(=O)c2c(NC(=O)CN3CCN(C)CC3)sc3c2CCC3)cc1 | -32 | 4.7* | 22 | 9.6* | 16* | -3 | 2
COc1ccc(N=Nc2nc3ccc(Br)cc3n2C)cc1 | 5 | 25* | -9 | 26* | -2 | -5 | -4
CCNc1ccc(Br)cc(C(=O)/C=C/c2c(Cl)cccc2Cl)c1=O | 26 | 6.0* | -21 | 8.3* | 4 | -1 | -1
CCOC(=O)c1c(C)n(-c2ccc(C)cc2)c2c(C(C(C)=O)C(=O)O)c(Br)c(O)c(O)c12 (configuration not stated) | 8 | 5.4* | -38 | 7 | -1 | -5 | -4
COc1cc(/C=C2/CCCC(C(=O)C(F)(F)F)=C2O)ccc1O | 8 | 0 | 3 | 3 | . | . | .
CCOc1ccc(NC(=O)c2cc3cc4ccc(OC)cc4nc3o2)cc1 | 6 | -4 | 1 | 1 | . | . | .
O=C(OCC(=O)N1CCOCC1)c1ccccc1SCC(=O)N1CCCC1 | 1 | -4 | -7 | -3 | . | . | .
COc1cc(C=O)ccc1OC(=O)N1CCOCC1 | 9 | -2 | -4 | -2 | . | . | .
CCNc1c2c3c(cccc3n(C)c1=O)C(=O)c1ccccc1-2 | -5 | 23* | 0 | 22* | 60* | 69* | 41*
SMILES | NS3 helicase inh | IMP-1 inh | DNA FID counter | VIM-2 inh | VIM-2 confirm | TEM-1 counter | IMP-1 confirm
COc1ccc(CNC(=O)CN(C(=O)CCC(=O)Nc2nccs2)c2ccccc2C)cc1 | -5 | -4 | -38 | -4 | . | . | .
CCOc1cc(N2CCOCC2)c(OCC)cc1NC(=O)CSc1ncn[nH]1 | -4 | 1 | -4 | 4 | . | . | .
CC(NCC(O)COCCC12CC3CC(CC(C3)C1)C2)c1ccccc1 (configuration not stated) | -75 | -2 | 23 | -1 | . | . | .
CC(=O)N1CCC(O)(c2ccc3c(c2)OCO3)CC1 | 3 | -3 | 0 | -1 | . | . | .
COc1ccc2c3c(cccc13)C(=O)CC2 | 12 | 16* | -100 | 17* | 1 | 1.7* | -2
COc1ccc(/C=C2\CCCc3c2nc2ccccc2c3C(=O)O)cc1OC | 10 | 17* | -12 | 16* | 23* | 39* | 19*
CCOc1ccc(/C=C2\CCCc3c2nc2ccccc2c3C(=O)O)cc1OC | 24 | 29* | -25 | 38* | 37* | 56* | 28*
Cc1cc(/C=N/NC(N)=S)c(O)c(/C=N/NC(N)=S)c1 | 2 | 27* | -7 | 26* | 26* | -2 | 25*
N#Cc1c(Cl)nc(N/N=C/c2ccccc2)c(Cl)c1Cl | 7 | -4 | 0 | -4 | . | . | .
CC(=O)Oc1ccc2c(c1)Oc1cc(OC(C)=O)ccc1C21OC(=O)c2ccccc21 | -6 | 140* | -35 | 143* | 14* | 3.3* | 4.7*
CC(C)c1ccccc1NC(=O)COC(=O)c1cc(=O)[nH]c(=O)[nH]1 | 6 | -2 | 1 | -3 | . | . | .
COC(=O)CSc1nc(NC#N)nc(NC(C)C)n1 | -4 | -1 | 1 | 0 | . | . | .
C/C(=N\O)c1ccc2c3c([nH]c2c1)CCCC3 | -3 | 8.6* | -4 | 23* | 37* | -3 | 4.8*
COC(=O)c1ccccc1NC(=O)C/C(C)=N/NC(=O)Cc1ccc(Cl)cc1 | 11 | 0 | -22 | 2 | . | . | .
CCCCN(C)C1=CC2=CC(=C(C#N)C#N)CCC2CC1 (configuration not stated) | 4 | 43* | -3 | 30* | 53* | 79* | 50*
Cc1cccc(C(=O)NN2C(=O)C3C(c4ccccc4)C=CC(c4ccccc4)C3C2=O)c1 (configuration not stated) | -12 | 21* | -12 | 7 | 0 | -5 | 2
Cc1ccc(S(=O)(=O)NC(=O)NC(C)Cc2ccccc2)cc1 (configuration not stated) | 6 | -4 | -11 | -2 | . | . | .
COc1ccccc1N1N=C(c2ccc([N+](=O)[O-])cc2)CC1c1ccccc1 (configuration not stated) | -11 | 35* | 1 | 31* | 18* | 27* | 16*
COc1cccc(NC(=O)N2CCCC2C(=O)NCc2ccc(Cl)cc2)c1 (configuration not stated) | 1 | -2 | -11 | -2 | . | . | .

Screens: PubChem, The Scripps Research Institute Molecular Screening Center
